Assays:
[1] = test system: Mus musculus; assay: Inhibition of nicotine-induced antinociception in mouse at 100 ug/kg, sc after 5 mins by hot plate test relative to control; type: functional
[2] = test system: Mus musculus; assay: Antinociceptive activity in mouse at 10 mg/kg, sc after 5 mins by tail flick test relative to control; type: functional; details: route subcutaneous
[3] = test system: Mus musculus; assay: Effect on spontaneous activity in sc dosed mouse after 5 mins; type: functional
[4] = test system: Mus musculus; assay: Effect on hypothermia in sc dosed mouse after 30 mins; type: functional; details: 0.5 h
[5] = species on record: Rattus norvegicus; assay: Selectivity ratio of IC50 for rat alpha7 nAChR to IC50 for rat alpha4beta2 nAChR
[6] = test system: Mus musculus; assay: Antinociceptive activity in mouse at 10 mg/kg, sc by hot plate test relative to control; type: functional; details: route subcutaneous
[7] = test system: Mus musculus; assay: Inhibition of nicotine-induced antinociception in mouse at 10000 ug/kg, sc after 5 mins by hot plate test relative to control; type: functional
[8] = test system: Mus musculus; assay: Inhibition of nicotine-induced antinociception in mouse at 1000 ug/kg, sc after 5 mins by hot plate test relative to control; type: functional
[9] = target: Neuronal acetylcholine receptor subunit alpha-7 (Rattus norvegicus) (UniProt Q05941); assay: Agonist activity at rat alpha7 nAChR expressed in Xenopus laevis oocytes assessed as stimulation of acetylcholine-induced current at 100 uM by two-electrode voltage clamp electrophysiological analysis relative to acetylcholine; type: cell-based
Method in brief: (§1)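 Rat receptors expressed in Xenopus oocytes, two-electrode voltage clamp. Current evoked by 100 µM test compound was compared with the mean of three preceding ACh applications. The response was expressed as a percentage of the maximal ACh response.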

[10] = test system: Mus musculus; assay: Inhibition of nicotine-induced antinociception in mouse at 100 ug/kg, sc after 5 mins by tail flick test relative to control; type: functional
[11] = target: Neuronal acetylcholine receptor; alpha3/beta4 (Rattus norvegicus) (UniProt P04757+P12392); assay: Agonist activity at rat alpha3beta4 nAChR expressed in Xenopus laevis oocytes assessed as stimulation of acetylcholine-induced current at 100 uM by two-electrode voltage clamp electrophysiological analysis relative to acetylcholine; type: cell-based; method in brief: as §1
[12] = target: Neuronal acetylcholine receptor subunit alpha-7 (Rattus norvegicus) (UniProt Q05941); assay: Antagonist activity at rat alpha7 nAChR expressed in Xenopus laevis oocytes assessed as inhibition of acetylcholine-induced current at 100 uM by two-electrode voltage clamp electrophysiological analysis relative to acetylcholine; type: cell-based
[13] = test system: Mus musculus; assay: Antinociceptive activity in sc dosed mouse by hot plate test; type: functional
[14] = test system: Mus musculus; assay: Antinociceptive activity in sc dosed mouse after 5 mins by tail flick test; type: functional
[15] = target: T1, Neuronal acetylcholine receptor; alpha4/beta2 (Rattus norvegicus) (UniProt P09483+P12390); assay: Agonist activity at rat alpha4beta2 nAChR expressed in Xenopus laevis oocytes assessed as stimulation of acetylcholine-induced current at 100 uM by two-electrode voltage clamp electrophysiological analysis relative to acetylcholine; type: cell-based; method in brief: as §1
[16] = test system: Mus musculus; assay: Inhibition of nicotine-induced antinociception in sc dosed mouse after 5 mins by hot plate test; type: functional
[17] = test system: Mus musculus; assay: Inhibition of nicotine-induced antinociception in sc dosed mouse after 5 mins by tail flick test; type: functional
[18] = target: Neuronal acetylcholine receptor; alpha3/beta4 (Rattus norvegicus, UniProt P04757+P12392); assay: Agonist activity at rat alpha3beta4 nAChR expressed in Xenopus laevis oocytes assessed as stimulation of acetylcholine-induced current by two-electrode voltage clamp electrophysiological analysis; type: cell-based
[19] = target: Neuronal acetylcholine receptor; alpha4/beta2 (Rattus norvegicus, UniProt P09483+P12390); assay: Antagonist activity at rat alpha4beta2 nAChR expressed in Xenopus laevis oocytes assessed as inhibition of acetylcholine-induced current by two-electrode voltage clamp electrophysiological analysis; type: cell-based
Method in brief: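 Two-electrode voltage clamp on rat α4β2, α3β4 or α7 nAChRs expressed in Xenopus oocytes. Compounds were tested across a concentration range to build concentration-inhibition curves. Data were fitted to I = Imax/[1+(IC50/X)^n] to derive IC50 and Hill coefficient.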

[20] = target: T1, Neuronal acetylcholine receptor; alpha4/beta2 (Rattus norvegicus); assay: Antagonist activity at rat alpha4beta2 nAChR expressed in Xenopus laevis oocytes assessed as inhibition of acetylcholine-induced current at 100 uM by two-electrode voltage clamp electrophysiological analysis relative to acetylcholine; type: cell-based

Neuronal acetylcholine receptor subunit alpha-7 (Rattus norvegicus), sequence (Q05941 whole entry): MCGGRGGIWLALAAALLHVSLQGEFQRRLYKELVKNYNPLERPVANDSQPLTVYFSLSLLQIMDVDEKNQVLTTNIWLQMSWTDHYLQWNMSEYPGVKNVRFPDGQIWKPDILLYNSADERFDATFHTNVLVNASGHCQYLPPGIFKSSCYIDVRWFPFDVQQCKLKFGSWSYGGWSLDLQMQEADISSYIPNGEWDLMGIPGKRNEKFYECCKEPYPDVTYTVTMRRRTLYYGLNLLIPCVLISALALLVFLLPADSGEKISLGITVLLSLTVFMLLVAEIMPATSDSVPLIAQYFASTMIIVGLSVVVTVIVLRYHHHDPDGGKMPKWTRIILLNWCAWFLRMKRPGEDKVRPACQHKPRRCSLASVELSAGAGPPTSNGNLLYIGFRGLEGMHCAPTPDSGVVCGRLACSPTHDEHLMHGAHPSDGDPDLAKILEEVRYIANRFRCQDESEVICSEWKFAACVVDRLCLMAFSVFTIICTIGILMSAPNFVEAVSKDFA
Neuronal acetylcholine receptor; alpha4/beta2, sequence (P09483 whole entry): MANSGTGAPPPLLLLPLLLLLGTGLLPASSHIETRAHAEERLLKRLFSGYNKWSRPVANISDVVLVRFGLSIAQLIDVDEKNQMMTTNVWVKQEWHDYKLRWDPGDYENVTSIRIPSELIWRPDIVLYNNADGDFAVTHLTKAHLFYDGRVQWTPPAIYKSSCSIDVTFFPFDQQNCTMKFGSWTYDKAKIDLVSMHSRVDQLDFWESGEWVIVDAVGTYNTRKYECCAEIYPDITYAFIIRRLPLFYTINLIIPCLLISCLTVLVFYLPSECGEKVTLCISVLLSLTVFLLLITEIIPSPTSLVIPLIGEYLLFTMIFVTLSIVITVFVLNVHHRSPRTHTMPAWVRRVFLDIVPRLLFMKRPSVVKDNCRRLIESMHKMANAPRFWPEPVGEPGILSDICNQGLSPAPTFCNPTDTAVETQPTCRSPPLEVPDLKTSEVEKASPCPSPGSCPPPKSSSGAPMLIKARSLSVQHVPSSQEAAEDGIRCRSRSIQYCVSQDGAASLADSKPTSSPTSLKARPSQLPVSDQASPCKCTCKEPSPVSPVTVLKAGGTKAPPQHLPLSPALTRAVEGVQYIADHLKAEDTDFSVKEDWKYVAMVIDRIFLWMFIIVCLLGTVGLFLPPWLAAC
Neuronal acetylcholine receptor; alpha4/beta2, sequence (P12390 whole entry): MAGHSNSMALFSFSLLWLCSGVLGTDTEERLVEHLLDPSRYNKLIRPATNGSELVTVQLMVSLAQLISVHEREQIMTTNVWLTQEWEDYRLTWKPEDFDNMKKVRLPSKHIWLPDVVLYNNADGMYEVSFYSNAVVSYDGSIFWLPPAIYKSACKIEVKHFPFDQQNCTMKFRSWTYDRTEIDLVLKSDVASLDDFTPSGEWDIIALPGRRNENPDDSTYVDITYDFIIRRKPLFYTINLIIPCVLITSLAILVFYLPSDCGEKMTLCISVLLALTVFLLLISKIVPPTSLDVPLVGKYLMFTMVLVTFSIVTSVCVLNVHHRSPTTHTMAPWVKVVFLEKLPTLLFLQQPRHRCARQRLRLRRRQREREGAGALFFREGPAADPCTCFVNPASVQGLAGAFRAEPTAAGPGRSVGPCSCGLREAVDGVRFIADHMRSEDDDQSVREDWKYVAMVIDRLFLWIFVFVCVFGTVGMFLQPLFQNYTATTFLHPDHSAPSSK
Neuronal acetylcholine receptor; alpha3/beta4, sequence (P04757 whole entry): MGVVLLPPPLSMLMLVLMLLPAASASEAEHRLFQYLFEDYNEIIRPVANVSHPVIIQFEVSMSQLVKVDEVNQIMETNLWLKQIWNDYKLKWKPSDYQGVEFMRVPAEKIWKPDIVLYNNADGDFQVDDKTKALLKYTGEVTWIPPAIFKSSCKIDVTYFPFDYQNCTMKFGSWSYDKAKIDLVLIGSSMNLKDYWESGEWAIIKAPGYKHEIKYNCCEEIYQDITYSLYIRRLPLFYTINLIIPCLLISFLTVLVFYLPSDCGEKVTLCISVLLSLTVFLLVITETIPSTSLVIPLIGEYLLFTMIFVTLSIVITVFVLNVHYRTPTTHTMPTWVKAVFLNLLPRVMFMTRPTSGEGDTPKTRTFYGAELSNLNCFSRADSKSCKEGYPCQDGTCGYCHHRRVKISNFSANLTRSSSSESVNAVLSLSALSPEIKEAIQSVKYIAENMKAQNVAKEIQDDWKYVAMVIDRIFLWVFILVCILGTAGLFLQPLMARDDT
Neuronal acetylcholine receptor; alpha3/beta4, sequence (P12392 whole entry): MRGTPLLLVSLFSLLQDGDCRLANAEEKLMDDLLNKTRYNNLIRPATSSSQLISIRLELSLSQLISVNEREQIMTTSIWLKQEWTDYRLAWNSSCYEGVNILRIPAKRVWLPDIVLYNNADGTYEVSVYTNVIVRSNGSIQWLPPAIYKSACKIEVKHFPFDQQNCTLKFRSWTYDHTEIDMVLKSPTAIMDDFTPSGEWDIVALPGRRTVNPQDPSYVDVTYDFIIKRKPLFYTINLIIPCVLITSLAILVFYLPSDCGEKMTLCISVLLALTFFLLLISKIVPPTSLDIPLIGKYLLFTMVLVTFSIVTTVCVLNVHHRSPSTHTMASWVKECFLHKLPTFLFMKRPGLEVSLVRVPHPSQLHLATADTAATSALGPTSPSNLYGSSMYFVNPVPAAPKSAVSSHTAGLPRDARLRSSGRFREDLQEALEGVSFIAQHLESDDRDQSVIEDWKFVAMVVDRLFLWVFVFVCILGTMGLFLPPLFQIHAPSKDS

## COc1ccc(-c2cc([C@H]3C[C@H]4CC[C@H]3N4)cnc2F)cn1 (racemic)
[1]
  inhibition in vivo at 0.1 mg/kg: 0%

## O=[N+]([O-])c1ccc(-c2cc([C@H]3C[C@H]4CC[C@H]3N4)cnc2F)cc1 (racemic)
[2]
  Activity: 5%
[3]
  ED50: 0.22 mg/kg
[4]
  ED50: 0.21 mg/kg
[5]
  Ratio IC50: 10

## O=[N+]([O-])c1cccc(-c2cc(C3CC4CCC3N4)cnc2F)c1 (racemic)
[6]
  Activity: 20%
[2]
  Activity: 3%
[3]
  ED50: 6.5 mg/kg

## COc1cc(-c2cc([C@H]3C[C@H]4CC[C@H]3N4)cnc2F)ccn1 (racemic)
[7]
  inhibition in vivo at 10 mg/kg: 40%

## Fc1ncc(C2CC3CCC2N3)cc1-c1cccnc1 (racemic)
[8]
  inhibition in vivo at 1 mg/kg: 10%
[9]
  Emax: 7%

## Fc1ccc(-c2cc([C@H]3C[C@H]4CC[C@H]3N4)cnc2F)cn1 (racemic)
[1]
  inhibition in vivo at 0.1 mg/kg: 1%
[10]
  inhibition in vivo at 0.1 mg/kg: 1%
[11]
  Emax: 9%

## Nc1cc(-c2cc([C@H]3C[C@H]4CC[C@H]3N4)cnc2F)ccn1 (racemic)
[9]
  Emax: 10%

## Nc1ccc(-c2cc([C@H]3C[C@H]4CC[C@H]3N4)cnc2F)cn1 (racemic)
[12]
  Imax: 50%

## Clc1ccc(C2CC3CCC2N3)cn1 (centres undefined) [EPIBATIDINE]
[3]
  ED50: 0.001 mg/kg
[13]
  ED50: 0.004 mg/kg
[14]
  ED50: 0.006 mg/kg
[9]
  Emax: 150%
[11]
  Emax: 97%
[15]
  Emax: 131%

## CN1CCC[C@H]1c1cccnc1 [NICOTINE]
[3]
  ED50: 0.5 mg/kg
[4]
  ED50: 1 mg/kg
[9]
  Emax: 43%
[11]
  Emax: 37%
[15]
  Emax: 40%

## c1cnc2cc3c(cc2n1)[C@@H]1CNC[C@H]3C1 [VARENICLINE]
[6]
  Activity: 10%
[2]
  Activity: 11%
[16]
  AD50: 0.47 mg/kg
[17]
  AD50: 0.0002 mg/kg
[3]
  ED50: 2.1 mg/kg
[4]
  ED50: 2.8 mg/kg
[18]
  EC50: 55 µM
[19]
  IC50: 0.2 µM
[20]
  Imax: 38%
[9]
  Emax: 74%
[11]
  Emax: 66%
[15]
  Emax: 13%
